From ChEMBL document CHEMBL4699451, “Discovery of BIIB068: A Selective, Potent, Reversible Bruton's Tyrosine Kinase Inhibitor as an Orally Efficacious Agent for Autoimmune Diseases” (J Med Chem, 2020)
pIC50, pKi: −log10 of the molar value.

Key:
[1] = Half life in dog at 1 mg/kg, iv; type: ADME, organism-based, Canis lupus familiaris; conditions: in vivo
Cytochrome P450 3A4 [2] = molecular target: T1, Cytochrome P450 3A4 (Homo sapiens, UniProt P08684); experiment: Inhibition of CYP3A4 in human liver microsomes using testosterone as substrate measured after 15 mins in presence of NADPH by LC-MS/MS analysis; type: ADME
Cytochrome P450 1A2 = molecular target: T2, Cytochrome P450 1A2 (Homo sapiens, UniProt P05177); experiment: Induction of CYP1A2 in human hepatocytes up to 50 uM; type: ADME, cell-based, Hepatocyte
T2 sequence (P05177 whole entry): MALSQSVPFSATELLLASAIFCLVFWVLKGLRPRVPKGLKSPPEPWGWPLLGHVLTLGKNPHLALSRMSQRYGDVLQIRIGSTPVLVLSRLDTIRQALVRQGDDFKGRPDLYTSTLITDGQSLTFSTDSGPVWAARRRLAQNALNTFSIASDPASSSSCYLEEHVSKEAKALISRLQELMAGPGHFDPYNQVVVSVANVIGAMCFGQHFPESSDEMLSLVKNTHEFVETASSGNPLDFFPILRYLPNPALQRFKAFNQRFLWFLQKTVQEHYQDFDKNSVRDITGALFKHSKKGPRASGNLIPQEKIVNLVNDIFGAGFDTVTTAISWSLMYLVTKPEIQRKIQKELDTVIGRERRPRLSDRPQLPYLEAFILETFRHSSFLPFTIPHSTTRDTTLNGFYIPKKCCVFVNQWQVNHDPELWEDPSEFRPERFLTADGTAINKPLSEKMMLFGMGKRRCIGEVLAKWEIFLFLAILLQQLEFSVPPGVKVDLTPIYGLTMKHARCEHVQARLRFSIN
Summary of the method: (§1)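 Sandwich-cultured human hepatocytes exposed at concentrations up to 50 μM; induction of CYP1A2, 2B6 and 3A4 assessed.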

[3] = Cmax in dog at 5 mg/kg, po; type: ADME, organism-based, Canis lupus familiaris; parameters: route oral, dose 5 mg/kg; conditions: in vivo
Cytochrome P450 2D6 = Cytochrome P450 2D6 (Homo sapiens, UniProt P10635); experiment: Inhibition of CYP2D6 in human liver microsomes using dextromethorphan as substrate measured after 15 mins in presence of NADPH by LC-MS/MS analysis; type: ADME
[4] = AUC (infinity) in Sprague-Dawley rat at 50 mg/kg; type: ADME, organism-based; parameters: time infinity, dose 50 mg/kg; conditions: in vivo
Summary of the method: (§2)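 Sprague-Dawley rats and cynomolgus monkeys given compound daily in GLP toxicity studies lasting up to 13 weeks; daily AUCinf taken at the no-observed-adverse-effect dose level of each species.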

[5] = Toxicity in cynomolgus monkey assessed as effect on gross pathology measured up to 13 weeks; parameters: species or system Macaca fascicularis; conditions: in vivo, 2184 h
Summary of the method: (§3)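 GLP toxicity studies lasting up to 13 weeks, run in Sprague-Dawley rats and cynomolgus monkeys.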

[6] = Protein binding in rat plasma assessed as unbound fraction; type: ADME, cell-free
[7] = AUC in rat at 5 mg/kg, po; type: ADME, organism-based; parameters: dose 5 mg/kg; conditions: in vivo
Cytochrome P450 2B6 = molecular target: T3, Cytochrome P450 2B6 (Homo sapiens, UniProt P20813); experiment: Induction of CYP2B6 in human hepatocytes up to 50 uM; type: ADME, cell-based, Hepatocyte; summary of the method: as §1
T3 sequence (P20813 whole entry): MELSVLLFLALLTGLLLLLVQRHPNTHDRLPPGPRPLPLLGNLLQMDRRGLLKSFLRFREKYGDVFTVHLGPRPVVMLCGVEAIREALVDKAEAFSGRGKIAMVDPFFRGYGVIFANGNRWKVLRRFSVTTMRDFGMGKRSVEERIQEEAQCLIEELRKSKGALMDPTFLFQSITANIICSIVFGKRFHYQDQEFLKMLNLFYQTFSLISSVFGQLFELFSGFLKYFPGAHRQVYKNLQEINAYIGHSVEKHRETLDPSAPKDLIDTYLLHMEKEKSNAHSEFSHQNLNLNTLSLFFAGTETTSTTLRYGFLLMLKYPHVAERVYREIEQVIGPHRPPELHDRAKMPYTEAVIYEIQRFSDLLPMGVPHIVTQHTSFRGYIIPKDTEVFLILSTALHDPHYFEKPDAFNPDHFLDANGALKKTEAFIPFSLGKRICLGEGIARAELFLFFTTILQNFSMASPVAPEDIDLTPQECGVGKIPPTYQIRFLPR

[8] = Toxicity in Sprague-Dawley rat assessed as change in ECG measured up to 13 weeks; conditions: in vivo, 2184 h; summary of the method: as §3
[9] = Stability in mouse plasma assessed as parent compound remaining after 6 hrs; type: ADME, cell-free; conditions: read-out: Stabilty
Summary of the method: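 Compound incubated in plasma for 6 hours, then percentage of parent compound remaining determined.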

[10] = Toxicity in cynomolgus monkey assessed as change in body weight measured up to 13 weeks; parameters: species or system Macaca fascicularis; conditions: in vivo, 2184 h; summary of the method: as §3
[11] = Kinetic solubility of compound at pH 6.8 by shake flask method; type: physicochemical; conditions: buffer, read-out: Kinetic_solubility
[12] = Half life in human at 10 to 120 mg administered orally using tablet form of sample; type: ADME; conditions: in vivo, po, dose 10-120 mg
Summary of the method: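 Phase I single ascending dose study in healthy volunteers; oral tablet at 10 mg escalating through a 120 mg cohort; plasma pharmacokinetics followed, median t1/2 reported per cohort.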

[13] = Half life in rat at 1 mg/kg, iv; type: ADME, organism-based; conditions: in vivo
[14] = Tmax in human at 10 to 120 mg administered orally using tablet form of sample; type: ADME; conditions: in vivo, po, dose 10-120 mg
Summary of the method: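 Single ascending oral tablet doses from 10 mg up to 120 mg given to healthy volunteers; plasma concentration followed over time after dosing.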

[15] = AUC (infinity) in cynomolgus monkey at 100 mg/kg; type: ADME, organism-based, Macaca fascicularis; parameters: time infinity, dose 100 mg/kg; conditions: in vivo; summary of the method: as §2
[16] = Toxicity in cynomolgus monkey assessed as histopathological changes measured up to 13 weeks; parameters: species or system Macaca fascicularis; conditions: in vivo, 2184 h; summary of the method: as §3
Cytochrome P450 3A4 [17] = molecular target: T1, Cytochrome P450 3A4; experiment: Time-dependent inhibition of CYP3A4 in human liver microsomes using testosterone in presence of NADPH by LC-MS/MS analysis; type: ADME
[18] = Clearance in cynomolgus monkey at 1 mg/kg, iv relative to hepatic blood flow; type: ADME, organism-based, Macaca fascicularis; conditions: in vivo
[19] = Toxicity in Sprague-Dawley rat assessed as effect on clinical sign measured up to 13 weeks; conditions: in vivo, 2184 h; summary of the method: as §3
[20] = Genotoxicity in Sprague-Dawley rat assessed as micronuclei formation by micronucleus assay; type: toxicity
Summary of the method: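 In vivo micronucleus test in Sprague-Dawley rats; bone marrow scored for micronuclei, clastogenic activity and disruption of the mitotic apparatus.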

[21] = Protein binding in human plasma assessed as unbound fraction at 2 uM by rapid equilibrium dialysis method; type: ADME, cell-free
Summary of the method: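 Unbound fraction in human plasma determined by rapid equilibrium dialysis at 2 µM compound.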

[22] = Toxicity in Sprague-Dawley rat assessed as histopathological changes measured up to 13 weeks; conditions: in vivo, 2184 h; summary of the method: as §3
[23] = Toxicity in Sprague-Dawley rat assessed as effect on food consumption measured up to 13 weeks; conditions: in vivo, 2184 h; summary of the method: as §3
[24] = Volume of distribution at steady state in rat at 1 mg/kg, iv; type: ADME, organism-based; conditions: in vivo, read-out: Vdss
Summary of the method: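 Intravenous dosing at 1 mg/kg in male SD rats, measured in triplicate; vehicle 40% NMP solution. Clearance expressed as %Qh.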

T1 sequence (P08684 whole entry): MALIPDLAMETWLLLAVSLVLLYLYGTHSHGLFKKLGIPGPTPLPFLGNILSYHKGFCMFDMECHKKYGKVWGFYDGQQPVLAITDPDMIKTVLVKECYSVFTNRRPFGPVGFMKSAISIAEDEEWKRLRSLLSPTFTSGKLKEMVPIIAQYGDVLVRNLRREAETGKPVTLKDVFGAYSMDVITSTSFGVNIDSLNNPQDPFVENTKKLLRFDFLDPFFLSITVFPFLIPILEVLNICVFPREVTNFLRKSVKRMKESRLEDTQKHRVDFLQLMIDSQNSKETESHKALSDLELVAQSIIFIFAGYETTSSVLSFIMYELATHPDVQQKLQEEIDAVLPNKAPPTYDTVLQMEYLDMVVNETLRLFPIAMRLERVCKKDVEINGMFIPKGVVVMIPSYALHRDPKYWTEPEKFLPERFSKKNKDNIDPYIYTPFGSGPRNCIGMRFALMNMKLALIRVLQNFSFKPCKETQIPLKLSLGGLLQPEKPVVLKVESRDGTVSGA
Sequence of Cytochrome P450 2D6 (P10635 whole entry): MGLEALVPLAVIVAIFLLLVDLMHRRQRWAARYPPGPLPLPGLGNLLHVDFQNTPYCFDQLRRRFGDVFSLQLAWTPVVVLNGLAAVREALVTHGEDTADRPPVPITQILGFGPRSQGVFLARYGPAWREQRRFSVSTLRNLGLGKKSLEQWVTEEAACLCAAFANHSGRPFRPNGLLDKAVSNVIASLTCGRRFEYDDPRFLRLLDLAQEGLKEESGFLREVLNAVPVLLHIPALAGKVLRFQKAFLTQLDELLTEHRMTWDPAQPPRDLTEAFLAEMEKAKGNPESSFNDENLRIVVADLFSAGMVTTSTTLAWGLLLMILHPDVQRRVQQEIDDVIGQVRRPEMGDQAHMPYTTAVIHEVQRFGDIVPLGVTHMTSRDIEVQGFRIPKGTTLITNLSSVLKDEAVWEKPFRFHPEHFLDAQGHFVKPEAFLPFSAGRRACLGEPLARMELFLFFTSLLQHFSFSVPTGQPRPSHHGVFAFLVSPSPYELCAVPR

half-life [1]: 2.1 h
pIC50 (Cytochrome P450 3A4 [2]): < 4.60
Activity (Cytochrome P450 1A2): Not Active
Cmax [3]: 652 ng/mL
pIC50 (Cytochrome P450 2D6): < 4.60
AUC(0-inf) [4]: 376 µg·h/mL
fraction unbound [6]: 0.0128
AUC [7]: 11.9 µg·h/mL
Activity (Cytochrome P450 2B6): Not Active
remaining at 6 h [9]: > 95%
solubility kinetic [11]: > 10 µg/mL
half-life [12]: 6 h
half-life [13]: 1.2 h
Tmax [14]: 0.9 h
AUC(0-inf) [15]: 129 µg·h/mL
pKi (Cytochrome P450 3A4 [17]): 4.30
CL [18]: 26%
fraction unbound at 2 µM [21]: 0.059
Vd [24]: 0.2 L/kg
SMILES: Cc1cc(-c2ccnc(Nc3cnn(C)c3)n2)ccc1CNC(=O)N1CC(OC(C)C)C1
Activity [5]: Non-Toxic
Activity [8]: Non-Toxic
Activity [10]: Non-Toxic
Activity [16]: Non-Toxic
Activity [19]: Non-Toxic
Activity [20]: Non-Toxic
Activity [22]: Non-Toxic
Activity [23]: Non-Toxic
